# From ChEMBL document CHEMBL1153913, “5-Arylidene-2-phenylimino-4-thiazolidinones as PTP1B and LMW-PTP inhibitors” (Bioorg Med Chem, 2009)
# pIC50: −log10 of the molar value.
# Tests used:
# [1] = biological target: T1, Low molecular weight phosphotyrosine protein phosphatase (Saccharomyces cerevisiae S288c, UniProt P40347); assay: Inhibition of Saccharomyces cerevisiae Ltp1
# T1 sequence (P40347 whole entry): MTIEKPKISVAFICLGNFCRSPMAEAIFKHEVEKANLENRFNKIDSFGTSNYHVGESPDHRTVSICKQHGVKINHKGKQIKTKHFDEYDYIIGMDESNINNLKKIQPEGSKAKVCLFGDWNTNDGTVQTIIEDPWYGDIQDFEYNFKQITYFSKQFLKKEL
# In short: (§1)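 p-Nitrophenylphosphate hydrolysis at 37 °C in pH 7.0 buffer with 0.075 M β,β-dimethylglutarate, 1 mM EDTA and 5 mM DTT. The enzyme was added to start the reaction, which was stopped with 1 M KOH. Released p-nitrophenolate was read at 400 nm. Initial rates were measured in triplicate with substrate fixed at each PTP's Km. IC50 was fitted from Vi/V0 = IC50/(IC50+[I]).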
# [2] = biological target: T2, Tyrosine-protein phosphatase non-receptor type 1 (Homo sapiens, UniProt P18031); assay: Inhibition of GST-tagged human PTP1B; in short: as §1
# T2 sequence (P18031 whole entry): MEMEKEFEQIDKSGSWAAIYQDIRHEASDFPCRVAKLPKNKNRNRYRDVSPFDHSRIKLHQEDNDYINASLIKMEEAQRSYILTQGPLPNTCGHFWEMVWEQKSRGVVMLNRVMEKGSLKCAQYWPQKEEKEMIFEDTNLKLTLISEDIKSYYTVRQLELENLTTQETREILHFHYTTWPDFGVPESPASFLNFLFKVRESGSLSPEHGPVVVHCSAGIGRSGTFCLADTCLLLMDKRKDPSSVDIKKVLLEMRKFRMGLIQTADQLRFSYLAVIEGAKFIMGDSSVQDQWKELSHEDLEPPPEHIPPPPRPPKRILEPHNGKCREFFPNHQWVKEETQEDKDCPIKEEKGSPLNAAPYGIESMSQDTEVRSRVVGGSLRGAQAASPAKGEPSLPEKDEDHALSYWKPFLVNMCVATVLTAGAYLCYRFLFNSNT
# [3] = biological target: T3, Low molecular weight phosphotyrosine protein phosphatase (Homo sapiens, UniProt P24666); assay: Inhibition of GST-tagged human LMW PTP1B IF1 isoform; in short: as §1
# T3 sequence (P24666 whole entry): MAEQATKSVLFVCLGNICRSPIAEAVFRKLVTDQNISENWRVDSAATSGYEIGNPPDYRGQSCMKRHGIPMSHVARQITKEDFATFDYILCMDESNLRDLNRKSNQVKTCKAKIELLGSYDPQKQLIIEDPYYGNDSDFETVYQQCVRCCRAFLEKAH
# [4] = biological target: Low molecular weight PTP, IF2 isoform (Homo sapiens); assay: Inhibition of GST-tagged human LMW PTP1B IF2 isoform
pIC50 [1],pIC50 [2],pIC50 [3],pIC50 [4],SMILES
< 3.60,4.47,–,–,COc1cc(/C=C2\S/C(=N\c3ccccc3)N(Cc3ccc(C(=O)O)cc3)C2=O)ccc1O
3.71,4.52,4.32,3.57,O=C(O)c1ccc(CN2C(=O)/C(=C/c3ccc(O)cc3)S/C2=N\c2ccccc2)cc1
4.95,5.72,–,–,O=C(O)c1ccc(CN2C(=O)/C(=C/c3cccc(Oc4ccccc4)c3)S/C2=N\c2ccccc2)cc1
5.20,5.96,–,–,O=C(O)c1ccc(CN2C(=O)/C(=C/c3ccc(Oc4ccccc4)cc3)S/C2=N\c2ccccc2)cc1
4.89,5.42,–,–,O=C(O)c1ccc(CN2C(=O)/C(=C/c3cccc(OCc4ccccc4)c3)S/C2=N\c2ccccc2)cc1
3.46,4.71,–,–,O=C(O)c1ccc(CN2C(=O)/C(=C/c3ccc(O)c(C(=O)O)c3)S/C2=N\c2ccccc2)cc1
4.80,5.96,–,–,O=C(O)c1ccc(CN2C(=O)/C(=C/c3ccc(OCc4ccccc4)cc3)S/C2=N\c2ccccc2)cc1
< 3.30,4.85,–,–,O=C(O)c1ccc(CN2C(=O)/C(=C/c3cccc4ccccc34)S/C2=N\c2ccccc2)cc1
< 3.60,4.45,4.20,< 3.60,O=C(O)c1ccc(CN2C(=O)/C(=C/c3cccc(O)c3)S/C2=N\c2ccccc2)cc1
< 3.60,4.49,–,–,COc1ccc(/C=C2\S/C(=N\c3ccccc3)N(Cc3ccc(C(=O)O)cc3)C2=O)cc1O
4.56,5.72,5.43,4.86,O=C(O)c1ccc(CN2C(=O)/C(=C/c3ccc4ccccc4c3)S/C2=N\c2ccccc2)cc1
